In ChEMBL document CHEMBL1157438, “Maleimide and maleic anhydride derivatives from the mycelia of Antrodia cinnamomea and their nitric oxide inhibitory activities in macrophages” (2008):

How the values were obtained:
[1] = system: RAW264.7; assay: Cell viability of LPS-stimulated mouse RAW264.7 cells after 24 hrs by MTT assay; format: functional; set-up: concentration or dose not given beside the values
In short: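 Cells cultured as for the nitrite assay (DMEM/10% FBS, medium renewed at 24 h) and exposed to compounds at 0–20 µg/mL plus LPS 1 µg/mL for 24 h. MTT (5 mg/mL stock in PBS, 10 µL per 100 µL culture) added for 4 h at 37 °C, formazan dissolved in DMSO, read at 550 nm; untreated cells set as 100%. Mean ± SD, three experiments in triplicate.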

[2] = system: RAW264.7; assay: Antiinflammatory activity in mouse RAW264.7 cells assessed as inhibition of LPS-induced NO production by measuring nitrite level after 24 hrs; format: functional
In short: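 RAW264.7 cells in DMEM with 10% heat-inactivated FBS, 37 °C, 5% CO2, 96-well; medium renewed after 24 h, then compounds (0, 1, 5, 10 or 20 µg/mL) added with LPS 1 µg/mL for 24 h. Supernatant mixed 1:1 with Griess reagent, 10 min room temperature, nitrite read at 540 nm. Mean ± SD of three experiments, each in triplicate.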

| SMILES | Activity [1] | Activity [2] |
| --- | --- | --- |
| CC(C)=CCOc1ccc(C2=C(CC(C)C)C(O)OC2=O)cc1 (centres undefined) [ANTROCINNAMOMIN D] | 88.2% | 20 µM |
| CC(C)CC1=C(c2ccc(O)cc2)C(=O)N(O)C1=O [ANTROCINNAMOMIN B] | 82.2% | 18 µM |
| CC(=O)ON1C(=O)C(CC(C)C)=C(c2ccc(OCC=C(C)C)cc2)C1=O [ANTROCINNAMOMINS A] | 91.1% | 12.5 µM |
| CC(C)=CCOc1ccc(C2=C(CC(C)C)C(=O)NC2=O)cc1 | 69.1% | 10.6 µM |
| CC(C)=CCOc1ccc(C2=C(CC(C)C)C(=O)N(O)C2=O)cc1 | 86.8% | 18.3 µM |
| CC(C)=CCOc1ccc(C2=C(CC(C)C)C(=O)OC2=O)cc1 | 67.9% | 20.8 µM |
| CC(C)CC1=C(c2ccc(O)cc2)C(=O)OC1=O [ANTROCINNAMOMIN C] | 76.3% | 21.8 µM |
